The values below come from ChEMBL document CHEMBL2176933 (J Med Chem, 2012).

Series [1] concerns Mus musculus. In words: Inhibition of LRRK2 G2019S mutant phosphorylation at Ser1292 in BAC transgenic mouse brain at 10 to 50 mg/kg, ip after 1 to 24 hrs. The format is functional, organism-based. An outline of the steps: (§1)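 BAC transgenic mice expressing human G2019S LRRK2 received a single dose, oral (15 or 50 mg/kg) or ip (10 or 50 mg/kg). Hippocampus and spleen were harvested 1–24 h postdose for pSer1292 levels and compound concentration. Inhibition was normalized to vehicle-dosed mice (n = 3), with n = 1–4 per dose and time point, and fitted to a direct inhibition model.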

The next series has as its system MDCK. In words: Efflux ratio of permeability from basolateral to apical over apical to basolateral side in MDCK cells expressing human MDR1. The following applies: dog.
For series [2], the system named is Mus musculus. In words: Inhibition of LRRK2 G2019S mutant phosphorylation at Ser1292 in BAC transgenic mouse brain at 10 to 50 mg/kg, po after 1 to 24 hrs. It is filed as functional, organism-based. An outline of the steps:
as §1

The nature of series [3]: Plasma protein binding in cynomolgus monkey. It is filed as ADME, cell-free, Macaca fascicularis. The note with it: read-out: PPB (converted).
Series [4] in a line: Clearance in human hepatocytes. The format is ADME, cell-based, Liver, Hepatocyte. In outline:
(§2)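 Metabolic stability determined in vitro in cryopreserved hepatocytes, human and rat.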

A short description of series [5]: Selectivity ratio of Ki for JAK2 to Ki for LRRK2. In outline: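 Ratio computed as JAK2 Ki divided by LRRK2 Ki, both from biochemical assays.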
Series [6] is described as follows: Plasma protein binding in rat. It is filed as ADME, cell-free. The note with it: read-out: PPB (converted). In outline: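 Plasma protein binding measured in vitro in rat plasma; used to convert total clearance to unbound clearance and total to unbound plasma levels.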
Series [7] addresses 5-hydroxytryptamine receptor 2B (Homo sapiens) (UniProt P41595). Nature of the series: Inhibition of recombinant human 5HT2B receptor expressed in CHO cells at 10 uM. It is filed as cell-based.
Series [8] can be described thus: Clearance in rat hepatocytes. The format is ADME, cell-based, Liver, Hepatocyte. An outline of the steps: as §2
Series [9] addresses T1, Leucine-rich repeat serine/threonine-protein kinase 2 (Homo sapiens, UniProt Q5S007). Nature of the series: Inhibition of autophosphorylation of LRRK2 in human HEK293 cells. The format is cell-based.
A further series relates to MDR1 (human). In words: Apparent permeability from apical to basolateral side of MDCK cells expressing human MDR1. The following applies: dog. It is filed as ADME, cell-based, Canis lupus familiaris. An outline of the steps:
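Transport measured in an MDCK cell line transfected with human P-gp (MDR1); apical-to-basolateral and basolateral-to-apical permeability determined; efflux ratio taken as (B−A)/(A−B).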

Series [10] addresses T1, Leucine-rich repeat serine/threonine-protein kinase 2. Nature of the series: Inhibition of LRRK2 using FAM-LRRKtide as substrate after 120 mins by microfluidic capillary electrophoresis assay.
A short description of series [11]: Selectivity ratio of Ki for TTK to Ki for LRRK2. In outline: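 Ratio computed as TTK Ki, from a Lanthascreen assay, divided by LRRK2 Ki from the biochemical assay.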
The target of the next series is T2, Cytochrome P450 1A2 (Homo sapiens, UniProt P05177).
T2 sequence (P05177 whole entry): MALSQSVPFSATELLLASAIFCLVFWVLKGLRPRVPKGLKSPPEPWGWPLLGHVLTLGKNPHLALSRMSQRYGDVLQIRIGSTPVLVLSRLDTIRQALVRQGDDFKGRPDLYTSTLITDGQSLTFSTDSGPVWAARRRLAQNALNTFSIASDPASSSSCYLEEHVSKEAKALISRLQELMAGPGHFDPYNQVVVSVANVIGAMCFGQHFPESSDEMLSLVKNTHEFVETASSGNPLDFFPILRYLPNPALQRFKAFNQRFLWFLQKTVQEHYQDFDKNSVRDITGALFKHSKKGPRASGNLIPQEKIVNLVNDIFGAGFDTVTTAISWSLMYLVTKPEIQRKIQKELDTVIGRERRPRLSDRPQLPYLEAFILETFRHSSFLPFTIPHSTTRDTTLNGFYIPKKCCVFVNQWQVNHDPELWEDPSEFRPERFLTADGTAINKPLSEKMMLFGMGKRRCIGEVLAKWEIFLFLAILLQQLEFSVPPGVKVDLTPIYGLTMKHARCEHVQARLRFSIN
Nature of the series: Time dependent inhibition of CYP1A2. It is filed as ADME.

The nature of series [12]: Drug metabolism in S9 fraction. The format is ADME, subcellular.
The subject of a further series is PBL. Nature of the series: Genotoxicity in human PBL assessed as induction of micronuclei formation. The format is toxicity, cell-based.

Active and inactive are the calls of the source. The calls are words filed in the database; no cut-off is given here. Bounds are passed on as bounds.

By inhibition is commonly meant how much of the control response was suppressed. Broadly, the IC50 is the concentration that inhibits the measured activity by half. The Papp A→B is how fast a substance crosses the layer from the apical side. In general, Ki refers to the equilibrium dissociation constant of an inhibitor or competing ligand from its target.

T1 sequence (Q5S007 whole entry): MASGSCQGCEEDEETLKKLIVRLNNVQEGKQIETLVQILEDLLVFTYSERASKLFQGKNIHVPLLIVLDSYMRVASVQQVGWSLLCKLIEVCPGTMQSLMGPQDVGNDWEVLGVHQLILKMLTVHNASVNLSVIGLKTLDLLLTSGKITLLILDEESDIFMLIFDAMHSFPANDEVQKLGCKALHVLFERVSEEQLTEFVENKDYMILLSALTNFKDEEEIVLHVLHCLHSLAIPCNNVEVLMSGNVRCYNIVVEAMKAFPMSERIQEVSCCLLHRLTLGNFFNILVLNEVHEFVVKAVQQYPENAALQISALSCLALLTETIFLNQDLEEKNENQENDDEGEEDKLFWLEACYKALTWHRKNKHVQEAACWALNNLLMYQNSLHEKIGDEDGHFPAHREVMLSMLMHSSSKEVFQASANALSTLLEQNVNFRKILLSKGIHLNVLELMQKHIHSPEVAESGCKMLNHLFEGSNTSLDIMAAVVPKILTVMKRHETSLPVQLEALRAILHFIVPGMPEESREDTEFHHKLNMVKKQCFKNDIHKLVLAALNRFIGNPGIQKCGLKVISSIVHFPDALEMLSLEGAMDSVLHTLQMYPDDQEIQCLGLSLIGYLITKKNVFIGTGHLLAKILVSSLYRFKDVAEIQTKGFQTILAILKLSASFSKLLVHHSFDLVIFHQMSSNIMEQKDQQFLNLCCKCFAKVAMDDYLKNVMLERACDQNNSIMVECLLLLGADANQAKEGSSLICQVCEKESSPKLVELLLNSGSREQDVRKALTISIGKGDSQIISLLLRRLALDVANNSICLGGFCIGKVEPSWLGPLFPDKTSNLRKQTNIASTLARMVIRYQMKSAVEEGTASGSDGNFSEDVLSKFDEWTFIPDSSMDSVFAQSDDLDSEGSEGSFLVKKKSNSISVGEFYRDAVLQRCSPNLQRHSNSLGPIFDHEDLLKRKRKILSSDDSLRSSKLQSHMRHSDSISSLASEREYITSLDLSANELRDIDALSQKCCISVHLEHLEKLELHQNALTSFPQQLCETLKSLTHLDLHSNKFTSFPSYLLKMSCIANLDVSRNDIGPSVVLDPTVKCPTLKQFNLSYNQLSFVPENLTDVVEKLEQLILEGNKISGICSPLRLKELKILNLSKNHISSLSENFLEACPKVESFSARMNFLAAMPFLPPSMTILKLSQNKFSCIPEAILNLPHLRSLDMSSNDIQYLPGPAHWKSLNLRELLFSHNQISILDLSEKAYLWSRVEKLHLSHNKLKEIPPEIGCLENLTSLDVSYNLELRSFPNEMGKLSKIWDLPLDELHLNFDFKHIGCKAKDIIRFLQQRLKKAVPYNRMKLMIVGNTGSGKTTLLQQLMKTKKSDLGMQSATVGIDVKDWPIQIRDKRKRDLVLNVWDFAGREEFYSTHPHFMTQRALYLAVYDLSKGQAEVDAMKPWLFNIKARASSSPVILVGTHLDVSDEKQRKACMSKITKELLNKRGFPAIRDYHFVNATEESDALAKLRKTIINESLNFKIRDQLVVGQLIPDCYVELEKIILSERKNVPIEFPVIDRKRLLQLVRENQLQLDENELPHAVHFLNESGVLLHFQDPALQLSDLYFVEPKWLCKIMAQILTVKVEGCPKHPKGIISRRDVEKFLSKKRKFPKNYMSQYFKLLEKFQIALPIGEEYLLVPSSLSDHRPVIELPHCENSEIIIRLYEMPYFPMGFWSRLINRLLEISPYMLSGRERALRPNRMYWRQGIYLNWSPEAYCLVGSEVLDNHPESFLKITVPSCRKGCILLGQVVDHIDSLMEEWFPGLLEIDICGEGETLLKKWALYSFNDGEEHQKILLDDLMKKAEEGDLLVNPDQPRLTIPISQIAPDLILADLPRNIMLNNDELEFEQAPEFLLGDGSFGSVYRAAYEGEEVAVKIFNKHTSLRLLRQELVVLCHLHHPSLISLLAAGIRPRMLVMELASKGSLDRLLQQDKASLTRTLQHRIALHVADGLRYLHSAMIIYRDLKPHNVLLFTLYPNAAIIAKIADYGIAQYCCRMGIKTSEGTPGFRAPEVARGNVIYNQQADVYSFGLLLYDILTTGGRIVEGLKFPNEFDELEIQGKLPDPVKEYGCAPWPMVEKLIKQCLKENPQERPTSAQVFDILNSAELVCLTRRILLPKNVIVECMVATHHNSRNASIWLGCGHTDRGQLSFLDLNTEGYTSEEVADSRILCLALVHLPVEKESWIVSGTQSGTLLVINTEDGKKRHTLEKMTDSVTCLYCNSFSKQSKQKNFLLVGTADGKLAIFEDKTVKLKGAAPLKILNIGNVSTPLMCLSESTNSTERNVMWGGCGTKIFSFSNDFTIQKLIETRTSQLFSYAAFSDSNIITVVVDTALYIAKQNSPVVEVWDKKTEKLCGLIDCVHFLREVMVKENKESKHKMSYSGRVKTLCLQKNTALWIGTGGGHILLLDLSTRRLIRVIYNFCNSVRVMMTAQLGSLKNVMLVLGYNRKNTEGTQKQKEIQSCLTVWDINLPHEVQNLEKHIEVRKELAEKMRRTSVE
Chain of 5-hydroxytryptamine receptor 2B (Homo sapiens) (P41595 whole entry): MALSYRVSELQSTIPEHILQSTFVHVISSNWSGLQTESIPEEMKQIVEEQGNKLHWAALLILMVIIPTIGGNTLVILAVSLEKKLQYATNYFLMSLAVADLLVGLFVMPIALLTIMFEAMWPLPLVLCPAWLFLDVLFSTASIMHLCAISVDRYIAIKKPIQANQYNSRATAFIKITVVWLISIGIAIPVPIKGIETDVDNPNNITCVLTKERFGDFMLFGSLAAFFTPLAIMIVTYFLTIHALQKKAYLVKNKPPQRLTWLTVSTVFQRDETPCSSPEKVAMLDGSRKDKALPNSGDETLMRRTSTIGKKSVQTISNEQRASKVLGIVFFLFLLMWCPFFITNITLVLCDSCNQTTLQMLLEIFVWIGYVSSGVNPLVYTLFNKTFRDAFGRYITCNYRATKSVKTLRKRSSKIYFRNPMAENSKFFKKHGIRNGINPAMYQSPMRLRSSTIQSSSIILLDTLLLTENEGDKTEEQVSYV

Take `COc1cc(C(=O)N2CCOCC2)c(F)cc1Nc1ncc(C(F)(F)F)c(NC2CC2)n1`: the inhibition entry with Mus musculus [1] and in the series with Mus musculus [2] was “Active” in each case. Moreover, the Ratio in the series on MDCK worked out at 1.3. For the same compound, the fraction unbound in series [3] was 0.045; in series [6] it was 0.024. Also, the CLhep predicted was 0.294 L/h/kg in series [4] and 0.9 L/h/kg in series [8]. The Ratio Ki was above 3200 in [5] and 118 in [11]. Besides, the inhibition in series [7] was above 70%. For the same compound, the IC50 in series [9] amounted to 4 nM. The Papp A→B in the series with MDR1 (human) came to 109 nm/s. Also, in series [10], the inhibition constant Ki is 1 nM.
As to `CNc1nc(Nc2ccc(C(=O)N3CCOCC3)cc2OC)ncc1Cl`, the CLhep predicted in series [4] is 0.294 L/h/kg; in series [8], 1.46 L/h/kg. Besides, the fraction unbound in [6] is 0.082. Moreover, the “inhibition (INH)” value against Cytochrome P450 1A2 is “Active”. In the series with MDR1 (human), the Papp A→B amounted to 44 nm/s.
On to `CNc1nc(Nc2cc(OC)c(C(=O)N3CCOCC3)cc2Cl)ncc1C(F)(F)F`, for which the Ratio in the series on MDCK is on record as 1.1. Besides, the CLhep predicted in series [4] is 0.048 L/h/kg; in series [8], 0.222 L/h/kg. Also, the Ratio Ki in series [5] is above 808; in series [11], 105. Moreover, the Drug metabolism entry in series [12] is “Active”. Moreover, the fraction unbound in [6] is 0.092. The Activity entry in the series on PBL is recorded as “Non-toxic”. The same compound yielded an IC50 in [9] of 24 nM. In addition, in the series on MDR1 (human), the apparent permeability from apical to basolateral (Papp A→B) came out at 104 nm/s. This compound also showed a Ki in series [10] of 4 nM.
On to `CNc1nc(Nc2cc(C)c(C(=O)N3CCOCC3)cc2OC)ncc1C(F)(F)F`, for which the inhibition result in the series on Mus musculus [1] and in the series with Mus musculus [2] was “Active” in each case. For the same compound, the Ratio in the series with MDCK turned out to be 3.1. Besides, the values for the CLhep predicted in [4] and in [8] were 0.252 L/h/kg and 1.32 L/h/kg, respectively. Besides, the Ratio Ki in [5] is above 1870; in [11], 387. The fraction unbound in [6] was 0.042. In addition, it took 11 nM to reach half-maximal inhibition in series [9] (IC50). Also, the Papp A→B in the series with MDR1 (human) is 50 nm/s. In series [10], this compound returned a Ki of 2 nM.
`CCNc1nc(Nc2cc(OC)c(C(=O)N3CCOCC3)cc2Cl)ncc1C(F)(F)F`: in the series with MDCK, the Ratio was 1.6. Moreover, the CLhep predicted in [4] was 0.054 L/h/kg; in [8] it was 1.56 L/h/kg. Also, the figures for the Ratio Ki in [5] and in [11] were above 1100 and 77, respectively. Besides, the Drug metabolism result in series [12] is “Active”. For the same compound, the fraction unbound in series [6] was 0.037. Further, the Activity entry in the series on PBL is “Non-toxic”. Further, the IC50 in series [9] was 27 nM. For the same compound, in the series on MDR1 (human), the Papp A→B turned out to be 83 nm/s. The compound further came in with a Ki in series [10] of 3 nM.
With `CNc1nc(Nc2cc(OC)c(C(=O)N3CCOCC3)cc2OC)ncc1C(F)(F)F`, in the series with MDCK, the Ratio worked out at 3.4. In addition, the CLhep predicted is 0.048 L/h/kg in series [4] and 0.912 L/h/kg in [8]. Also, the Ratio Ki in [5] was above 2540; in series [11], 275. In series [6], the fraction unbound is 0.086. Besides, in [9], it took 21 nM to reach half-maximal inhibition (IC50). The Papp A→B with MDR1 (human) stood at 44 nm/s. The compound also showed a Ki in series [10] of 1 nM.
Regarding `CNc1nc(Nc2cc(F)c(C(=O)N3CCOCC3)cc2OC)ncc1C(F)(F)F`, the Ratio in the series on MDCK came out at 2.2. The CLhep predicted in [4] is 0.234 L/h/kg; in [8] it was 0.66 L/h/kg. Also, the Ratio Ki in series [5] was above 533; in series [11] it was 62. Further, the fraction unbound in [6] was 0.043. For the same compound, the midpoint of inhibition in series [9], the IC50, lay at 16 nM. Besides, in the series with MDR1 (human), the Papp A→B amounted to 33 nm/s. The compound further yielded a Ki in series [10] of 6 nM.
